Compound activity from PubChem.
A selection: hits, their analogues and other compounds. The true share with any hit is near 2.3%.
TRPC4 PAM: positive allosteric modulators of TRPC4, primary screen, cell-based, mouse TRPC4beta, HEK293 mu-opioid, Fluo-4 calcium; Short transient receptor potential channel 4 (Mus musculus), Q9QUQ5; DAMGO EC20, Fluo-4 Ca2+ flux; hits give high values; B-score at 10 µM; 0.42% of 310,000 active; AID 2227, 2009;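 active = B-score of calcium response area above 5 SD of library B-scores, with initial fluorescence ratio within 5 SD of library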
Target sequence (Q9QUQ5 whole entry, looked up): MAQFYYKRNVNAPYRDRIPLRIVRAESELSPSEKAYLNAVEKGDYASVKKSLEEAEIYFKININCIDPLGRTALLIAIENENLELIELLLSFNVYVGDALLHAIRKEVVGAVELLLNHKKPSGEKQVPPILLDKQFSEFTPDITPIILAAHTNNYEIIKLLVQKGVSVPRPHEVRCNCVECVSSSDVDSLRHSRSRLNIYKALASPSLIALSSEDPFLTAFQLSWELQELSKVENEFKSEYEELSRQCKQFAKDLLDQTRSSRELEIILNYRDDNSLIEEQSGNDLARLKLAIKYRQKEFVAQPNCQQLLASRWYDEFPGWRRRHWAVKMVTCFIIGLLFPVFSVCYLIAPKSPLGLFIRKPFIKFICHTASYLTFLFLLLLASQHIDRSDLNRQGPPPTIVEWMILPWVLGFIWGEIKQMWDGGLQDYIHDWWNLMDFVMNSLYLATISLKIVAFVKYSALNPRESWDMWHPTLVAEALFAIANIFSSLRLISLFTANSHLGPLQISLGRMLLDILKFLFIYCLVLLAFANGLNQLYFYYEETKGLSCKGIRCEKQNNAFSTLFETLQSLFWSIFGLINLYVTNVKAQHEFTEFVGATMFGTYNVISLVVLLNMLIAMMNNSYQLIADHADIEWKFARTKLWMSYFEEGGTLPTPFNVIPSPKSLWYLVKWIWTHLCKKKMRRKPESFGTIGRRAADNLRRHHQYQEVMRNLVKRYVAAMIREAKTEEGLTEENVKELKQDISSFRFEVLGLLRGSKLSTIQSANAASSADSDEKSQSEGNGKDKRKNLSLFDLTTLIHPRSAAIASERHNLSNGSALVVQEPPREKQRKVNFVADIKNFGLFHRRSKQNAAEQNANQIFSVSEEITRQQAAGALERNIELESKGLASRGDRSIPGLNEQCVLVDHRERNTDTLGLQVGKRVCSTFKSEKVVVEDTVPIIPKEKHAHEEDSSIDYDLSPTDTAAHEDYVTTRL
TRPC4 act: activators of mouse TRPC4 channel, primary screen, Fluo4 calcium, HEK293 TRPC4beta/mu-opioid cells. Fluo4 calcium fluorescence; hits give high values. Short transient receptor potential channel 4 (Mus musculus), Q9QUQ5. 0.49% of 310,000 active. AID 2237, 2010. B-score at 10 µM;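 active = B-score above 5 SD of library B-scores, and initial fluorescence ratio not above library mean plus 5 SD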;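 also: positive B-score marks a calcium rise read as TRPC4 activation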
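system = HEK293 cells stably co-expressing mouse TRPC4beta and mu-opioid receptor | schedule = Fluo4 dye loading 45 min at room temperature, 110 s recording | measure = B-scored integrated calcium fluorescence ratio | signal = Fluo4 calcium-sensitive dye fluorescence, kinetic, 1 Hz baseline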
TRPC6 inh: mouse TRPC6 channel inhibitors, primary screen, cell-based, HEK293, membrane potential dye; ACh-evoked depolarization; hits give low values; B-score at 10 µM; AID 2553, 2010; 1.1% of 310,000 active; Short transient receptor potential channel 6 (Mus musculus), Q61143;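 active = B-score under library mean minus 3 SD, initial fluorescence not abnormally high, positive integrated signal ratio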;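 also: B-score derived from integrated fluorescence ratio over the kinetic read; more negative B-score means stronger inhibition of depolarization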
TRPC4 inh: inhibitors of mouse TRPC4 channel, primary screen, Fluo4 calcium, HEK293 TRPC4beta/mu-opioid cells. DAMGO-evoked Fluo4 calcium flux; hits give low values. 0.39% of 300,000 active. B-score at 10 µM. AID 2247, 2010;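 active = B-score over 3 SD under the library average, no early fluorescence shift, positive overall ratio signal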
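Signal: kinetic Fluo4 fluorescence imaging of calcium influx. Material: stable TRPC4beta/mu-opioid receptor HEK293 cells. Probe or stimulus: DAMGO in two steps, submaximal then maximal.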
TRPC6 activator: mouse TRPC6 channel activators, primary screen, cell-based, HEK293, membrane potential dye. 0.13% of 310,000 active. HEK293-TRPC6 membrane potential dye fluorescence; hits give high values. B-score at 10 µM. Short transient receptor potential channel 6 (Mus musculus), Q61143;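 active = B-score of the integrated fluorescence ratio above library mean plus 3 SD, and starting fluorescence ratio within library mean plus 5 SD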;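 also: higher score means more depolarization so channel activation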
TRPC4 spec 2: second check of whether TRPC6 inhibitors also affect mouse TRPC4. shares compounds with TRPC6 inh. 42% of 920 active. HEK293 TRPC4/MOR, membrane potential dye fluorescence; channel activated by saturating DAMGO dose. inhibition, % at 10 µM;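 active = compounds whose fluorescence signal differed from control wells by over 3 SD, either direction, in both duplicate plates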
TRPC4 spec: mouse TRPC4 modulation by TRPC6 hits, confirmation, selectivity assay for TRPC6 inhibitor project, cell-based, HEK293 TRPC4/mu-opioid, membrane potential dye | shares compounds with TRPC6 inh | membrane potential fluorescence | activity change, negative = inhibition, % at 10 µM | 61% of 920 active | AID 2777, 2010;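 active = rise or fall in signal beyond 3 SD of buffer-only wells in both replicate plates, either sign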;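 also: integrated kinetic ratio of fluorescence range over baseline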
HEK293 MPD ctr 2-1: nonspecific membrane potential effects, parental HEK293, confirmation, counter-screen for TRPC6 inhibitor project, cell-based, second counter screen | shares compounds with TRPC6 inh | parental HEK293 membrane potential dye fluorescence; maximal acetylcholine challenge after compound addition | signal change vs control, % at 10 µM | 31% of 920 active | AID 2779, 2010;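 active = membrane potential signal moving either way by over 3 SD of the maximum-effect control, in both duplicate plates, meaning non-specific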
HEK293 MPD ctr-1: membrane potential modulation in parental HEK293, confirmation, counter-screen for TRPC6 inhibitor project, cell-based. shares compounds with TRPC6 inh. parental HEK293 membrane potential dye fluorescence. membrane potential signal change, % at 10 µM. 60% of 920 active. AID 2780, 2010;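 active = membrane potential signal shifting up or down by more than 3 SD of buffer-only wells, on both duplicate plates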
HEK293 MPD ctr-2: parental HEK293 membrane potential modulation, confirmation, counter-screen for TRPC6 modulator project, cell-based; shares compounds with TRPC6 inh; membrane potential dye fluorescence; AID 488924, 2010; 51% of 2,400 active; membrane potential signal change, % at 10 µM;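 active = membrane potential signal moves up or down beyond 5 SD from buffer-only wells, on both duplicate plates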
HEK293 MPD ctr 2-2: second counter-screen for TRPC6 modulators: effect in parental HEK293 cells; shares compounds with TRPC6 inh; membrane potential dye fluorescence; after compound, maximal acetylcholine stimulation; inhibition, % at 10 µM; 14% of 2,400 active; AID 488926;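 active = membrane potential signal drops by more than 5 SD from the mean control signal, in both duplicate plates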
TRPC4 ctr mod: TRPC4 modulation by TRPC6 hit compounds, confirmation, selectivity assay for TRPC6 modulator project, cell-based, HEK293 TRPC4/mu-opioid, membrane potential dye, mouse; shares compounds with TRPC6 inh; membrane potential fluorescence; percent change from control (negative = decrease, positive = increase), % at 10 µM; 69% of 2,400 active; AID 488927, 2010;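 active = membrane potential signal moved up or down beyond 5 SD of buffer control wells, in both duplicate plates, actives on both sides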
TRPC4 ctr inh 2: second selectivity test of TRPC6 modulators against mouse TRPC4; HEK293 TRPC4/mu-opioid, membrane potential dye fluorescence; stimulated with maximal-effect DAMGO; shares compounds with TRPC6 inh; inhibition, % at 10 µM; 55% of 2,400 active;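 active = drop in membrane potential signal beyond 5 SD of the control wells in both duplicate plates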;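 also: TRPC4 counter screen for TRPC6 hits run under conditions tuned for TRPC6 not TRPC4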
TRPC6 block conf: mouse TRPC6 channel inhibitors, confirmation, HEK293 cells, membrane potential dye, duplicate. shares compounds with TRPC6 inh. ACh-evoked depolarization. inhibition, % at 10 µM. 43% of 3,300 active;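 active = fluorescence ratio falls more than 5 SD below the full-stimulation control mean, in both duplicate runs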;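 also: integrated fluorescence ratio of peak minus minimum over baseline after agonist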
TRPC6 act conf: mouse TRPC6 channel activators, confirmation, HEK293 cells, membrane potential dye, duplicate | shares compounds with TRPC6 inh | HEK293-TRPC6 membrane potential dye fluorescence, FDSS | activation, % at 10 µM | 11% of 2,800 active;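 active = ratio signal rise beyond 5 SD above unstimulated control wells' mean, seen in both duplicate runs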
Each line names hits and unclear results; the compound was inactive in the other large screens (follow-up assays come after a bar, where shown).

CSc1ccccc1OCc1cc(C(=O)NCCCn2nc(C)cc2C)no1	none
Cc1ccc(CNC(=O)c2cc3c(=O)n4ccccc4nc3n(CC3CCCO3)c2=N)cc1 (stereo not drawn)	TRPC4 PAM 11, TRPC6 inh -6.2 | HEK293 MPD ctr-2 inactive | HEK293 MPD ctr 2-2 inactive | TRPC4 ctr mod -36% | TRPC4 ctr inh 2 52% | TRPC6 block conf 64% | TRPC6 act conf inactive
COCCn1nnnc1C(c1cccs1)N1CCN(c2nc3ccccc3s2)CC1 (stereo not drawn)	none
Cc1cc(N2CCOCC2)nc2ccc(NC(=O)CCC(=O)N3CCCC(C)C3)cc12 (stereo not drawn)	TRPC6 inh -6 | HEK293 MPD ctr-2 -68% | HEK293 MPD ctr 2-2 inactive | TRPC4 ctr mod -18% | TRPC4 ctr inh 2 36% | TRPC6 block conf inactive | TRPC6 act conf inactive
CCCOc1ccc(C(O)(CCC)CCN2CCCCC2)cc1 (stereo not drawn)	none
O=c1c2ccccc2sc2ccc(NCCCN3CCOCC3)cc12	TRPC6 activator 34 | HEK293 MPD ctr-2 940% | HEK293 MPD ctr 2-2 inactive | TRPC4 ctr mod 190% | TRPC4 ctr inh 2 80% | TRPC6 act conf 365%
Cc1ccc(-n2cc(CN3CCC(CO)(Cc4ccccc4)CC3)cn2)cc1	none
O=C(Nc1cccnc1)c1cnn2cccnc12	TRPC6 inh -5.16 | HEK293 MPD ctr-2 -96.0% | HEK293 MPD ctr 2-2 inactive | TRPC4 ctr mod -10.5% | TRPC4 ctr inh 2 inactive | TRPC6 block conf inactive | TRPC6 act conf inactive
